Measurements: ChEMBL document CHEMBL3425438, “Investigation of (E)-3-[4-(2-Oxo-3-aryl-chromen-4-yl)oxyphenyl]acrylic Acids as Oral Selective Estrogen Receptor Down-Regulators” (J Med Chem, 2015)
Converted amounts (≈) assume the structure as drawn.

Tests used:
[1] = tested on: MCF7; experiment: Inhibition of cell proliferation in human MCF7 cells after 7 days by laser scanning imaging cytometer analysis; format: functional, cell-based; details: MCF7, 168 h
In short: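 MCF-7 cells plated in reduced-serum medium the day before; concentration response for 7 days; cell number by nucleic acid stain, read on laser scanning imaging cytometer; EC50 for decrease in proliferation.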

[2] = Free plasma concentration in human by LC-UV-MS analysis; format: ADME, cell-free
In short: (§1)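 Equilibrium dialysis in plasma of the matching species at 37 °C; free and bound concentrations quantified by LC-UV-MS; reported as % free.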

[3] = Free plasma concentration in mouse by LC-UV-MS analysis; format: ADME, cell-free; in short: as §1
[4] = Free plasma concentration in rat by LC-UV-MS analysis; format: ADME, cell-free; in short: as §1
[5] = Volume of distribution at steady state in CD-1 mouse at 0.5 mg/kg, iv; format: ADME, organism-based; parameters: dose 0.5 mg/kg, route intravenous; details: in vivo, read-out: Vdss
In short: (§2)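 Fed CD-1 mice or Alderley Park Han Wistar rats, two animals per study; IV 0.5 mg/kg as aqueous solution of DMSO and cyclodextrin; clearance and Vss derived.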

[6] = Volume of distribution at steady state in Alderley Park Han Wistar rat at 0.5 mg/kg, iv; format: ADME, organism-based; parameters: dose 0.5 mg/kg, route intravenous; details: in vivo, read-out: Vdss; in short: as §2
[7] = Oral bioavailability in CD-1 mouse at 50 mg/kg using 0.5% polysorbate suspension; format: ADME, organism-based; details: in vivo
In short: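 Fed CD-1 mice, two per study; oral 50 mg/kg 0.5% polysorbate suspension; IV reference 0.5 mg/kg aqueous DMSO/cyclodextrin.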

[8] = Oral bioavailability in Alderley Park Han Wistar rat at 1 mg/kg using 5% DMSO, 95% of a 30% aqueous cyclodextrin solution; format: ADME, organism-based; details: in vivo
In short: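 Fed Han Wistar rats, two per study; oral 1 mg/kg solution in 5% DMSO, 95% of a 30% aqueous cyclodextrin solution; IV reference 0.5 mg/kg in aqueous DMSO/cyclodextrin.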

[9] = molecular target: T1, Estrogen receptor (Homo sapiens, UniProt P03372); experiment: Binding affinity to ER alpha (unknown origin) by LanthaScreen TR-FRET competitive binding assay
T1 sequence (P03372 whole entry): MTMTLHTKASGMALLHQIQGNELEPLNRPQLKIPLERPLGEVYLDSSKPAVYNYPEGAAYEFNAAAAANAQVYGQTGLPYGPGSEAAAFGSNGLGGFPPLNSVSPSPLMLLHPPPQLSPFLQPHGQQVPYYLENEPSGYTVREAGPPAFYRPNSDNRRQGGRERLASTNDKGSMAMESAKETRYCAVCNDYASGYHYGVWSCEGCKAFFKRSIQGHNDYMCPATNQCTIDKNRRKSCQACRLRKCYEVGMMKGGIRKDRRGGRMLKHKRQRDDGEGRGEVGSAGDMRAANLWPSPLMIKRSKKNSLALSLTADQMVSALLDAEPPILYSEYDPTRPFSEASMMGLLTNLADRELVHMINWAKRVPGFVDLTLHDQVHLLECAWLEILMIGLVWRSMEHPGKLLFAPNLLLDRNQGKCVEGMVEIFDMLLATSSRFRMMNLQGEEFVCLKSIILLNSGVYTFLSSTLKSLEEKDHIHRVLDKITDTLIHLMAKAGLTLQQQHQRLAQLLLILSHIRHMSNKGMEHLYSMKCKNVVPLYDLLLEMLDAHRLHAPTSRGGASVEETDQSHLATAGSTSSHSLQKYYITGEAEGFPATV
In short: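 LanthaScreen TR-FRET ERα competitive binding; 12-point half-log concentration response; TR-FRET emission ratio read on microplate reader; IC50 reported.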

[10] = molecular target: T1, Estrogen receptor; experiment: Suppression of ER alpha in human MCF7 cells after 24 hrs by immunostaining analysis; format: cell-based
[11] = molecular target: T1, Estrogen receptor; experiment: Antagonist activity at ER alpha in human MCF7 cells assessed as inhibition of estradiol-induced PR expression treated for 24 hrs after incubation with estradiol for 30 mins by laser scanning imaging cytometer analysis; format: cell-based
[12] = Octanol-buffer partition coefficient, log D of the compound at ratio of 1:100 at pH 7.4 by shake-flask method; format: physicochemical
[13] = Dissociation constant, pKa of the compound in acidic medium by potentiometric analysis; format: physicochemical
In short: (§3)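 pKa (acid and phenol) by potentiometric titration.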

[14] = Dissociation constant, pKa of the compound by potentiometric analysis […] phenol; format: physicochemical; in short: as §3
[15] = Thermodynamic solubility of the compound in 0.1 M aqueous phosphate buffer at 25 degC at pH 7.4 after 24 hrs; format: physicochemical; details: read-out: Therm_solubility
[16] = Apparent permeability from apical to basolateral side in human Caco2 cells; format: ADME, cell-based; details: Caco-2
[17] = Intrinsic clearance in human hepatocytes measured per 10^6 cells; format: ADME, cell-based, Hepatocyte; details: read-out: CLH
[18] = Intrinsic clearance in mouse hepatocytes measured per 10^6 cells; format: ADME, cell-based, Hepatocyte; details: read-out: CLH
[19] = Intrinsic clearance in rat hepatocytes measured per 10^6 cells; format: ADME, cell-based, Hepatocyte; details: read-out: CLH
[20] = Clearance in CD-1 mouse at 0.5 mg/kg, iv; format: ADME, organism-based; parameters: dose 0.5 mg/kg, route intravenous; details: in vivo
[21] = Clearance in Alderley Park Han Wistar rat at 0.5 mg/kg, iv; format: ADME, organism-based; parameters: dose 0.5 mg/kg, route intravenous; details: in vivo
[22] = Oral bioavailability in CD-1 mouse at 20 mg/kg using propylene glycol suspension; format: ADME, organism-based; details: in vivo
In short: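 Fed CD-1 mice, two per study; oral 20 mg/kg propylene glycol suspension; IV reference 0.5 mg/kg aqueous DMSO/cyclodextrin.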

[23] = Oral bioavailability in Alderley Park Han Wistar rat at 2 mg/kg using propylene glycol solution; format: ADME, organism-based; details: in vivo
In short: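 Fed Han Wistar rats, two per study; oral 2 mg/kg propylene glycol solution; IV reference 0.5 mg/kg aqueous DMSO/cyclodextrin.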

[24] = Oral bioavailability in Alderley Park Han Wistar rat at 5 mg/kg using HPMC/tween suspension; format: ADME, organism-based; details: in vivo
In short: (§4)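 Fed Han Wistar rats, two per study; oral HPMC/tween suspension at 1, 5 or 50 mg/kg as stated per line; IV reference 0.5 mg/kg in aqueous DMSO/cyclodextrin.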

[25] = Drug metabolism in rat hepatocytes assessed as formation of glucuronide conjugates by LC-UV-MS analysis; format: ADME, cell-based, Hepatocyte
[26] = Drug metabolism in rat hepatocytes assessed as formation of sulphate metabolite by LC-UV-MS analysis; format: ADME, cell-based, Hepatocyte
[27] = Drug metabolism in rat hepatocytes assessed as formation of acyl glucuronide conjugates by LC-UV-MS analysis; format: ADME, cell-based, Hepatocyte
[28] = molecular target: Voltage-gated inwardly rectifying potassium channel KCNH2 (Homo sapiens, UniProt Q12809); experiment: Inhibition of hERG channel by electrophysiology; format: toxicity
[29] = Oral bioavailability in Alderley Park Han Wistar rat at 50 mg/kg using HPMC/tween suspension; format: ADME, organism-based; details: in vivo; in short: as §4
[30] = Drug metabolism in rat hepatocytes assessed as oxidation metabolite formation by LC-UV-MS analysis; format: ADME, cell-based, Hepatocyte
[31] = molecular target: T1, Estrogen receptor; experiment: Agonist activity at ER alpha in human MCF7 cells assessed as PR gene expression after 24 hrs by laser scanning imaging cytometer analysis; format: cell-based; details: read-out: IC50 (the source's name)
[32] = Dissociation constant, pKa of the compound by potentiometric analysis; format: physicochemical; in short: as §3
[33] = Oral bioavailability in Alderley Park Han Wistar rat at 1 mg/kg using HPMC/tween suspension; format: ADME, organism-based; details: in vivo; in short: as §4

Voltage-gated inwardly rectifying potassium channel KCNH2, sequence (Q12809 whole entry): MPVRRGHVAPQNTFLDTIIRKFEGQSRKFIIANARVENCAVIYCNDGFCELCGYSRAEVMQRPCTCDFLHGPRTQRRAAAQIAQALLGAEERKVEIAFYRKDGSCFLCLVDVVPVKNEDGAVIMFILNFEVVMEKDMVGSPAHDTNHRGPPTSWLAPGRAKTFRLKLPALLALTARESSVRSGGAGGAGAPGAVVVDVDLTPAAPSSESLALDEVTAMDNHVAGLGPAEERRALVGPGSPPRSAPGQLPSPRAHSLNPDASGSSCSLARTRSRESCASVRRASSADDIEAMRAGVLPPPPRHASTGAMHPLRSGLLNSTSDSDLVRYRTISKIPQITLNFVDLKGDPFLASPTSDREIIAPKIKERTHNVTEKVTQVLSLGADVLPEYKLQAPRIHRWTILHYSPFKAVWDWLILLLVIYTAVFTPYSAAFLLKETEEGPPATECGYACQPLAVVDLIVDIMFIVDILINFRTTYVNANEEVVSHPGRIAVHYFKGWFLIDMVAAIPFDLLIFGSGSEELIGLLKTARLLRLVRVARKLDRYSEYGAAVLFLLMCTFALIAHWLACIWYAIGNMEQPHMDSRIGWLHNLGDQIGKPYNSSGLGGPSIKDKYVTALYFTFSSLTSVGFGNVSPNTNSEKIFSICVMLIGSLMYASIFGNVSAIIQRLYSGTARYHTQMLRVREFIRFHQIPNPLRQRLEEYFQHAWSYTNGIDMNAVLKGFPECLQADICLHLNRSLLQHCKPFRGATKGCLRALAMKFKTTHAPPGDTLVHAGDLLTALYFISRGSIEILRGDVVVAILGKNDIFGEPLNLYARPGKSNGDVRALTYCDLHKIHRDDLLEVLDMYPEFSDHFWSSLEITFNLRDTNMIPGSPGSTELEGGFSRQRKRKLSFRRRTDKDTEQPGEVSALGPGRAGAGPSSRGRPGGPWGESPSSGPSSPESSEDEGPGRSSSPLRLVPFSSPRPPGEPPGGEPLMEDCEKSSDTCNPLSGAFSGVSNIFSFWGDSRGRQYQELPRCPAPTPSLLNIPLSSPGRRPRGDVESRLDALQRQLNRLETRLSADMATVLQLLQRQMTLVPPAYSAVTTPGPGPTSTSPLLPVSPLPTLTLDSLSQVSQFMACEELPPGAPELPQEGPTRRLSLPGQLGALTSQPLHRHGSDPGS

SMILES | EC50 [1] [nM] | fraction unbound [2] | fraction unbound [3] | fraction unbound [4] | Vd [5] [L/kg] | Vd [6] [L/kg] | IC50 [9] [nM] | IC50 [10] [nM] | IC50 [11] [nM] | logD [12] | pKa [14] | solubility thermodynamic at 24 h [15] [µM] | Papp A→B [16] [×10⁻⁶ cm/s] | hepatocyte CLint [17] [µL/min/1e6 cells] | hepatocyte CLint [18] [µL/min/1e6 cells] | hepatocyte CLint [19] [µL/min/1e6 cells] | clearance [21] [mL/min/kg] | other results
O=C(O)/C=C/c1ccc(Cc2c(-c3ccccc3)c(=O)oc3cc(O)ccc23)cc1 | 260 | 0.012 | 0.012 | 0.0098 | 4.7 | 1.4 | 8.1 | 1180 | 1500 | 1.5 | 7.7 | 470 (≈ 187 µg/mL) | 10 | 18 | 87 | 120 | 67 | pKa [13]: 4.4; clearance [20]: 210 mL/min/kg; bioavailability [22]: 0%; bioavailability [23]: 0%; bioavailability [24]: 67%
O=C(O)/C=C/c1ccc(Cc2c(-c3ccc(F)cc3)c(=O)oc3cc(O)ccc23)cc1 | – | – | – | – | – | – | 9 | 1280 | – | – | – | – | – | – | – | – | – | Drug metabolism [25]: metabolite_detected; Drug metabolism [26]: metabolite_detected; Drug metabolism [27]: metabolite_detected
Cc1cc(F)ccc1-c1c(Cc2ccc(/C=C/C(=O)O)cc2)c2ccc(CO)cc2oc1=O | – | – | – | – | – | – | 100 | 1000 | – | 1.2 | – | – | – | 14 | – | 81 | – | Drug metabolism [30]: metabolite_detected

Now from value to compound, other results behind:

EC50 [1] [nM] | fraction unbound [2] | fraction unbound [3] | fraction unbound [4] | Vd [5] [L/kg] | Vd [6] [L/kg] | IC50 [9] [nM] | IC50 [10] [nM] | IC50 [11] [nM] | logD [12] | pKa [14] | solubility thermodynamic at 24 h [15] [µM] | Papp A→B [16] [×10⁻⁶ cm/s] | hepatocyte CLint [17] [µL/min/1e6 cells] | hepatocyte CLint [18] [µL/min/1e6 cells] | hepatocyte CLint [19] [µL/min/1e6 cells] | clearance [21] [mL/min/kg] | SMILES | other results
300 | < 0.002 | 0.064 | < 0.0001 | 1.1 | 0.5 | – | – | – | – | – | – | – | – | – | – | – | CC/C(=C(\c1ccccc1)c1ccc(/C=C/C(=O)O)cc1)c1ccccc1 | bioavailability [7]: 62%; bioavailability [8]: 68%
< 0.1 | 0.0012 | 0.0084 | 0.0037 | – | 0.7 | 0.5 | 2.7 | 3.9 | 2.1 | 8.2 | 97 (≈ 48.3 µg/mL) | 15 | 11 | 9 | 41 | 38 | Cc1cc(OC(F)(F)F)ccc1-c1c(Oc2ccc(/C=C/C(=O)O)cc2)c2ccc(O)cc2oc1=O | IC50 [28]: > 100000 nM; bioavailability [29]: 0%
20 | 0.0016 | – | 0.0032 | – | 1.7 | 15 | 100 | 180 | 2.5 | – | > 470 | 39 | 7 | – | 19 | 15 | Cc1cc(OC(F)(F)F)ccc1-c1c(Oc2ccc(/C=C/C(=O)O)cc2)c2ccccc2oc1=O | EC50 [31]: > 3100 nM; pKa [32]: 3.7; bioavailability [33]: 35%
